ChEMBL document CHEMBL3120115, “Synthesis and biological evaluation of 2-oxonicotinonitriles and 2-oxonicotinonitrile based nucleoside analogues” (Eur J Med Chem, 2014)

Assays:
Aspergillus viridinutans = assay: Antimicrobial activity against Aspergillus viridinutans at 250 ug/disc after 5 to 7 days by well diffusion method; assay type: functional; conditions: read-out: DIZ
How it was run: (§1)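 Well diffusion assay. Bacteria were grown on nutrient agar and fungi on Czapek's-Dox agar; spores were inoculated into sterilized medium, dispersed and poured into plates. Compounds were dissolved in DMF at 250 mg/mL and loaded into 1 cm wells. Plates stood 24 h refrigerated for diffusion, then were incubated at 35 °C for 48 h (bacteria) or 28 °C for 5-7 days (fungi). Inhibition zone diameter was read in mm. DMF-only wells served as negative control.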

Escherichia coli = assay: Antimicrobial activity against Escherichia coli at 250 ug/disc after 48 hrs by well diffusion method; assay type: functional; conditions: read-out: DIZ; how it was run: as §1
Bacillus subtilis = assay: Antimicrobial activity against Bacillus subtilis at 250 ug/disc after 48 hrs by well diffusion method; assay type: functional; conditions: read-out: DIZ; how it was run: as §1
Aspergillus niger = assay: Antimicrobial activity against Aspergillus niger at 250 ug/disc after 5 to 7 days by well diffusion method; assay type: functional; conditions: read-out: DIZ; how it was run: as §1
[1] = Selectivity index, ratio of CC50 for cytotoxicity to EC50 for Influenza A virus H3N2; assay type: toxicity; conditions: read-out: Ratio CC50/EC50
How it was run: (§2)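 CC50 is the concentration at which 50% of cells die, and EC50 is the concentration inhibiting 50% of viral infection. SI is calculated as the CC50/EC50 ratio.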

[2] = Selectivity index, ratio of CC50 for cytotoxicity to EC50 for Influenza B virus; assay type: toxicity; conditions: read-out: Ratio CC50/EC50; how it was run: as §2
[3] = Selectivity index, ratio of CC50 for cytotoxicity to EC50 for HSV2; assay type: toxicity; conditions: read-out: Ratio CC50/EC50; how it was run: as §2
[4] = Selectivity index, ratio of CC50 for cytotoxicity to EC50 for HSV1; assay type: toxicity; conditions: read-out: Ratio CC50/EC50; how it was run: as §2
Influenza A virus [5] = assay: Antiviral activity against Influenza A virus H5N1 by cytopathy assay; assay type: functional, organism-based
Influenza B virus = assay: Antiviral activity against Influenza B virus by cytopathy assay; assay type: functional, organism-based
Influenza A virus [6] = assay: Antiviral activity against Influenza A virus H3N2 by cytopathy assay; assay type: functional, organism-based
West Nile virus = assay: Antiviral activity against West Nile virus by visual/neutral red test; assay type: functional, organism-based
SARS-CoV [7] = assay: Antiviral activity against SARS coronavirus by visual/neutral red test; assay type: functional, organism-based; conditions: Severe acute respiratory syndrome-related coronavirus
Human alphaherpesvirus 1 = assay: Antiviral activity against HSV1 assessed as inhibition of viral infection; assay type: functional, organism-based
Human alphaherpesvirus 2 = assay: Antiviral activity against HSV2 assessed as inhibition of viral infection; assay type: functional, organism-based
Hepatitis C virus = assay: Antiviral activity against Hepatitis C virus assessed as inhibition of viral infection by RNA replicon assay; assay type: functional, organism-based, Hepacivirus hominis
Hepatitis B virus = assay: Antiviral activity against Hepatitis B virus assessed as inhibition of viral infection by DNA virion assay; assay type: functional, organism-based
SARS-CoV [8] = assay: Antiviral activity against SARS coronavirus by visual method; assay type: functional, organism-based; conditions: Severe acute respiratory syndrome-related coronavirus
[9] = Selectivity index, ratio of CC50 for cytotoxicity to EC50 for Influenza A virus H5N1; assay type: toxicity; conditions: read-out: Ratio CC50/EC50; how it was run: as §2
[10] = Selectivity index, ratio of CC50 for cytotoxicity to EC50 for SARS coronavirus; assay type: toxicity; conditions: read-out: Ratio CC50/EC50; how it was run: as §2

N#Cc1c(-c2ccc(Cl)cc2)cc(-c2ccccn2)n(CCCO)c1=O
zone of inhibition at 250 µg/disc (Aspergillus viridinutans): 9 mm
zone of inhibition at 250 µg/disc (Escherichia coli): 0 mm
zone of inhibition at 250 µg/disc (Bacillus subtilis): 3 mm

CC(C)c1ccc(-c2cc(-c3cccs3)n(COCCO)c(=O)c2C#N)cc1
zone of inhibition at 250 µg/disc (Aspergillus viridinutans): 6 mm
zone of inhibition at 250 µg/disc (Aspergillus niger): 7 mm
zone of inhibition at 250 µg/disc (Escherichia coli): 0 mm
zone of inhibition at 250 µg/disc (Bacillus subtilis): 23 mm

CC(=O)OC[C@H]1O[C@@H](n2c(-c3ccccn3)cc(-c3ccc(Cl)cc3)c(C#N)c2=O)[C@H](OC(C)=O)[C@@H](OC(C)=O)[C@H]1OC(C)=O
zone of inhibition at 250 µg/disc (Aspergillus viridinutans): 5 mm
zone of inhibition at 250 µg/disc (Aspergillus niger): 7 mm
zone of inhibition at 250 µg/disc (Escherichia coli): 0 mm

CC(=O)OC[C@H]1O[C@@H](n2c(-c3cccs3)cc(-c3cccs3)c(C#N)c2=O)[C@H](OC(C)=O)[C@@H](OC(C)=O)[C@@H]1OC(C)=O
selectivity ratio [1]: > 2.5
selectivity ratio [2]: 1
selectivity ratio [3]: < 4
selectivity ratio [4]: < 4
EC50 (Influenza A virus [5]): > 100 µM
EC50 (Influenza B virus): 32 µM
EC50 (Influenza A virus [6]): 40 µM
EC50 (West Nile virus): > 3 µM
EC50 (SARS-CoV [7]): > 32 µM
EC50 (Human alphaherpesvirus 1): > 60 µM
EC50 (Human alphaherpesvirus 2): > 60 µM
EC50 (Hepatitis C virus): > 100 µM
EC50 (Hepatitis B virus): > 100 µM
zone of inhibition at 250 µg/disc (Aspergillus viridinutans): 6 mm
zone of inhibition at 250 µg/disc (Aspergillus niger): 8 mm
zone of inhibition at 250 µg/disc (Escherichia coli): 0 mm
zone of inhibition at 250 µg/disc (Bacillus subtilis): 2 mm

CC1(C)O[C@@H]2C[C@H]3[C@@H]4C[C@H](F)C5=CC(=O)C=C[C@]5(C)[C@@]4(F)[C@@H](O)C[C@]3(C)[C@]2(C(=O)CO)O1 [FLUOCINOLONE ACETONIDE]
zone of inhibition at 250 µg/disc (Aspergillus viridinutans): 31 mm
zone of inhibition at 250 µg/disc (Aspergillus niger): 22 mm

C=CCOc1nc(-c2ccccn2)cc(-c2ccc(Cl)cc2)c1C#N
zone of inhibition at 250 µg/disc (Aspergillus viridinutans): 7 mm
zone of inhibition at 250 µg/disc (Escherichia coli): 0 mm
zone of inhibition at 250 µg/disc (Bacillus subtilis): 1 mm

Nc1nc2c(ncn2COCCO)c(=O)[nH]1 [ACYCLOVIR]
selectivity ratio [3]: > 10.4
selectivity ratio [4]: > 30.3
EC50 (Human alphaherpesvirus 1): 3.3 µM
EC50 (Human alphaherpesvirus 2): 9.6 µM

N#Cc1c(-c2cccs2)cc(-c2cccs2)n([C@@H]2O[C@H](CO)[C@@H](O)[C@H](O)[C@H]2O)c1=O
zone of inhibition at 250 µg/disc (Aspergillus viridinutans): 6 mm
zone of inhibition at 250 µg/disc (Bacillus subtilis): 2 mm

CC(=O)OCCOCn1c(-c2cccs2)cc(-c2cccs2)c(C#N)c1=O
zone of inhibition at 250 µg/disc (Aspergillus viridinutans): 7 mm
zone of inhibition at 250 µg/disc (Aspergillus niger): 8 mm
zone of inhibition at 250 µg/disc (Escherichia coli): 0 mm
zone of inhibition at 250 µg/disc (Bacillus subtilis): 10 mm

CC(C)c1ccc(-c2cc(-c3cccs3)n([C@@H]3O[C@H](CO)[C@@H](O)[C@H](O)[C@H]3O)c(=O)c2C#N)cc1
zone of inhibition at 250 µg/disc (Aspergillus viridinutans): 8 mm
zone of inhibition at 250 µg/disc (Aspergillus niger): 7 mm
zone of inhibition at 250 µg/disc (Escherichia coli): 0 mm
zone of inhibition at 250 µg/disc (Bacillus subtilis): 10 mm

Nc1ccn([C@@H]2CS[C@H](CO)O2)c(=O)n1 [LAMIVUDINE]
EC50 (Hepatitis B virus): 0.035 µM

CC(=O)OC[C@H]1O[C@@H](n2c(-c3ccccn3)cc(-c3ccc(Cl)cc3)c(C#N)c2=O)[C@H](OC(C)=O)[C@@H](OC(C)=O)[C@@H]1OC(C)=O
EC50 (SARS-CoV [8]): 8.3 µM
selectivity ratio [9]: 1.3
selectivity ratio [1]: > 4.2
selectivity ratio [3]: 1
selectivity ratio [10]: 4.3
selectivity ratio [4]: 1
EC50 (Influenza A virus [5]): 3.2 µM
EC50 (Influenza B virus): > 3.2 µM
EC50 (Influenza A virus [6]): 24 µM
EC50 (West Nile virus): > 5.1 µM
EC50 (Human alphaherpesvirus 1): > 300 µM
EC50 (Human alphaherpesvirus 2): > 300 µM
EC50 (Hepatitis C virus): > 100 µM
EC50 (Hepatitis B virus): > 100 µM

CC(=O)OC[C@H]1O[C@@H](n2c(-c3cccs3)cc(-c3ccc(C(C)C)cc3)c(C#N)c2=O)[C@H](OC(C)=O)[C@@H](OC(C)=O)[C@H]1OC(C)=O
zone of inhibition at 250 µg/disc (Aspergillus viridinutans): 6 mm
zone of inhibition at 250 µg/disc (Aspergillus niger): 9 mm
